Laboratory results taken from paper PMC8428831 (Plant Biotechnology Journal, 2021).

Tests used:
[1] = target: T1, CgS (Arabidopsis thaliana, UniProt P55217); test: Micro Scale Thermophoresis; format: binding
T1 sequence (P55217 69-563): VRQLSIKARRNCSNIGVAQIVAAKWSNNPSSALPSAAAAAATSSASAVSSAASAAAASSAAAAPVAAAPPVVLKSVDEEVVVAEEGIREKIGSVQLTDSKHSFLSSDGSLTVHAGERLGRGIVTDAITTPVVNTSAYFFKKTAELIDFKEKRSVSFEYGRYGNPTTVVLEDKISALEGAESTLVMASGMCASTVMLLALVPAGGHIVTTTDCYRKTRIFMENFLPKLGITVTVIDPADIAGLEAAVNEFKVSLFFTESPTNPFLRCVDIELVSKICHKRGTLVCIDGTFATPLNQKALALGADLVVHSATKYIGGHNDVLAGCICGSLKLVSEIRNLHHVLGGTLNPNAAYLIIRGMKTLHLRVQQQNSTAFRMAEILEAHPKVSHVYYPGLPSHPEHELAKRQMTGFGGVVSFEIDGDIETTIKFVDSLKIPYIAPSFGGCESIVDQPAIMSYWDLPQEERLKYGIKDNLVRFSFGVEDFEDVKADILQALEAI
Procedure, shortened: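 Purified recombinant AtCgS labelled with an amine-reactive fluorophore, 100 nM per capillary. Incubated with a dilution series of test compound and measured by microscale thermophoresis (Monolith NT.115). Baseline normalised to the mean of the three lowest concentrations. Signal fitted to a single-site binding model to give Kd.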

[2] = test system: methionine auxotroph E. coli transformed with AtCgS; format: cell-based; conditions: for Bacterial growth with external methionine / Bacterial growth without external methionine: 50 µM compound, M9 minimal media; for Bacterial growth with external methionine: methionine 40 mg/L; for Bacterial growth without external methionine: no methionine
Procedure, shortened: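 Methionine-auxotroph E. coli LE392 carrying pQE-30–AtCgS grown in M9 minimal medium with IPTG, with or without 40 mg/L methionine. Test compound at 50 µM final, or a concentration series, from a 50 mM DMSO stock; DMSO-only controls (0.1%). OD600 read every 20 min for about 1000 min at 37 °C with orbital shaking. Curve slopes from a linear fit; slope ratio versus DMSO, in duplicate.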

Structure (SMILES)	Kd [1] [µM]	Bacterial growth with external methionine [2]	Bacterial growth without external methionine [2]	Bacterial growth curves, dose–response without external methionine ([2]; variable concentrations, M9, no methionine)	Bacterial growth curves, dose–response with external methionine ([2]; variable concentrations, M9, with methionine)
Cc1cc(O)nc(-c2cccc(NC(=O)c3c(O)cccc3F)c2)n1 [CGSI‐1, 2‐fluoro‐6‐hydroxy‐N‐(3‐(4‐hydroxy‐6‐methylpyrimidin‐2‐yl)phenyl)benzamide]	29.4	not active in its presence	active in the absence of methionine	clear dose–response behaviour	no effect
C#CCC(N)C(=O)O (stereo not shown) [PAG, propargyl‐glycine, reference compound]	–	the cells grew in the presence of PAG	significantly inhibits cell growth	–	–
